From ChEMBL document CHEMBL2069203, “Cytotoxic and antibacterial beilschmiedic acids from a Gabonese species of Beilschmiedia” (J Nat Prod, 2012)
In brackets after ≈: the same amount, converted by molar mass. Activity calls are given as the source filed them.

Tests used:
M14 = assay: Cytotoxicity against human M14 cells incubated for 72 hrs by MTT assay; type: functional, cell-based
Procedure, shortened: (§1)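 Cells kept in RPMI-1640 with 10% FBS plus L-glutamine and HEPES, seeded at 5 × 10^2 to 5 × 10^4 cells/well and left to adhere overnight. Medium was replaced with DMSO stock diluted in medium at eight concentrations, 2−5 wells each. Camptothecin and vehicle served as controls. After 72 h at 37 °C, 5% CO2, viable cells were read by CellTiter 96 AQueous. IC50 came from dose−response curves.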

Staphylococcus aureus = assay: Antimicrobial activity against methicillin-resistant Staphylococcus aureus isolate 108 incubated for 24 hrs by broth microdilution method; type: functional
Procedure, shortened: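 CLSI broth microdilution on clinical MRSA isolate 108. Overnight trypticase soy broth culture diluted 1:100 in cation-adjusted Mueller-Hinton broth, grown at 37 °C to OD600 0.2, diluted 1:100 again to give 10^6 cfu/mL. Compound in DMSO diluted in medium, tested across a concentration series, 3-6 wells each. Vancomycin positive control. Incubated 24 h at 37 °C. MIC = lowest concentration preventing visible growth.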

NCI-H460 [1] = assay: Induction of membrane disruption in human NCI-H460 cells at 20 uM by LDH release assay; type: functional, cell-based
Procedure, shortened: (§2)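 NCI-H460 cells were plated at 1 × 10^4 cells/well in RPMI-1640 with 10% fetal calf serum and attached overnight. Compound or DMSO vehicle was added and incubated 24 or 72 h. Supernatant LDH was measured with the CytoTox 96 kit, absorbance at 490 nm, with kit lysis solution as positive control.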

PC-3 = assay: Cytotoxicity against human PC3 cells incubated for 72 hrs by MTT assay; type: functional, cell-based; procedure, shortened: as §1
NCI-H460 [2] = assay: Cytotoxicity against human NCI-H460 cells incubated for 72 hrs by MTT assay; type: functional, cell-based; procedure, shortened: as §1
NCI-H460 [3] = assay: Induction of membrane disruption in human NCI-H460 cells at 3 yo 5 fold cytotoxic IC50 level by LDH release assay; type: functional, cell-based; procedure, shortened: as §2
NCI-H460 [4] = assay: Induction of apoptosis in human NCI-H460 cells assessed as caspase 3/7 activation at 26.1uM; type: functional, cell-based
Procedure, shortened: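 NCI-H460 cells were plated at 1 × 10^4 cells/well in RPMI-1640 with 10% fetal calf serum and attached overnight. Compound or DMSO vehicle was added and incubated 24 or 72 h. Caspase 3/7 activity was read by Caspase-Glo 3/7 luminescence, with camptothecin 10 μg/mL as positive control. A result counted as active when caspase exceeded background plus two SD of the negative control without LDH release.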

[5] = Homo sapiens, NCI-H460, 72 h, read-out: IC50

SMILES	Activity (M14)	MIC (Staphylococcus aureus)	Activity (NCI-H460 [1])	Activity (PC-3)	IC50 (NCI-H460 [2]; nci-h460)	IC50 (NCI-H460 [2]; [5]) [µM]	MIC (Staphylococcus aureus; isolate 108, 24 h) [µg/mL]	Activity (NCI-H460 [3])	Activity (NCI-H460 [4])
CCCCCCCC[C@@H]1[C@H]2C=C[C@H]3C(C(=O)O)=C[C@@H](O)[C@@H]4C[C@@H]1[C@@H]2[C@H]43 [BEILSCHMIEDIC ACID C]	inactive	inactive	inactive	inactive	Not Active				
CC[C@@]1(O)C(=O)OCc2c1cc1n(c2=O)Cc2cc3ccccc3nc2-1 [CAMPTOTHECIN]						0.003			
O=C(O)C1=C[C@@H](O)[C@@H]2C[C@H]3[C@H](C/C=C/C=C/c4ccccc4)[C@H]4C=C[C@@H]1[C@@H]2[C@H]43 [BEILSCHMIEDIC ACID L]	inactive			inactive		4.4	11 (≈ 29.4 µM)	inactive	
O=C(O)C1=C[C@@H](O)[C@@H]2C[C@H]3[C@H](CCC/C=C/C=C/c4ccccc4)[C@H]4C=C[C@@H]1[C@@H]2[C@H]43	inactive	inactive	inactive	inactive	Not Active				
CCCCCCCC[C@@H]1[C@H]2C=C[C@H]3C(C(=O)O)=C[C@H](O)[C@@H]4C[C@@H]1[C@@H]2[C@H]43 [BEILSCHMIEDIC ACID A]	inactive			inactive		6.1	10 (≈ 29 µM)		
O=C(O)C1=C[C@@H](O)[C@@H]2C[C@H]3[C@H](CCCCCc4ccccc4)[C@H]4C=C[C@@H]1[C@@H]2[C@H]43 [BEILSCHMIEDIC ACID K]	inactive			inactive		5.9	11 (≈ 29.1 µM)	inactive	
O=C(O)C1=C[C@@H](O)[C@@H]2C[C@H]3[C@H](CCCC4C=CC(c5ccccc5)OO4)[C@H]4C=C[C@@H]1[C@@H]2[C@H]43 (stereo not given in full) [BEILSCHMIEDIC ACID N]	inactive			inactive		19	13 (≈ 29.9 µM)		
O=C(O)C1=C[C@@H](O)[C@@H]2C[C@H]3[C@H](CCC/C=C\C=C\c4ccccc4)[C@H]4C=C[C@@H]1[C@@H]2[C@H]43 [BEILSCHMIEDIC ACID M]	inactive			inactive		8.7	12 (≈ 29.8 µM)	inactive	Active
O=C(O)C1=C[C@H](O)[C@@H]2C[C@H]3[C@H](CCC/C=C/C=C/c4ccccc4)[C@H]4C=C[C@@H]1[C@@H]2[C@H]43 [BEILSCHMIEDIC ACID I]	inactive			inactive		5.5	12 (≈ 29.8 µM)	inactive	
O=C(O)C1=C[C@@H](O)[C@@H]2C[C@H]3[C@H](CCCc4ccc(-c5ccccc5)o4)[C@H]4C=C[C@@H]1[C@@H]2[C@H]43 [BEILSCHMIEDIC ACID O]	inactive		inactive	inactive	Not Active		13 (≈ 31.2 µM)		
